Test results taken from ChEMBL document CHEMBL4014267, “Anti-inflammatory and Antiosteoporosis Flavonoids from the Rhizomes of Helminthostachys zeylanica” (J Nat Prod, 2017).
Active and inactive are the calls of the source. The rule behind the calls is not given here.

Key:
Type in all cases: functional, cell-based
BV-2 = experiment: Antiinflammatory activity in mouse BV2 cells assessed as inhibition of LPS-induced nitric oxide production after 24 hrs by Griess assay; conditions: BV-2, 24 h
Outline: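 Murine BV2 microglia were grown in DMEM with 5% FBS and stimulated with LPS (0.5 μg/mL). NO was read as nitrite accumulated in the medium 24 h after stimulation, using Griess reagent.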

RAW264.7 [1] = experiment: Antiosteoporotic activity in mouse RAW264.7 cells assessed as inhibition of RANKL-induced osteoclast differentiation after 4 to 5 days by TRAP assay
Outline: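 RAW264.7 macrophages were differentiated for 4−5 days in DMEM with 100 ng/mL recombinant murine RANKL, alone or with test agent at 1, 3, 10 or 20 μM. Cells were then fixed and TRAP activity was read with a p-nitrophenylphosphate reaction buffer.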

RAW264.7 [2] = experiment: Osteoblastogenic activity in mouse […] cells at 10 uM

| Structure (SMILES) | IC50 (BV-2) [µM] | IC50 (RAW264.7 [1]) [µM] | Activity (RAW264.7 [2]) |
| --- | --- | --- | --- |
| C=C1CCCC(C)(C)[C@H]1Cc1c(OC)cc2oc(-c3ccc(O)c(O)c3)cc(=O)c2c1O | 8.1 | 1.8 | Active |
| CC1(C)CCC[C@]2(C)Oc3c(c(O)cc4oc(-c5ccc(O)c(O)c5)cc(=O)c34)C[C@H]12 | 19.7 | 4.6 | inactive |
| CC1=CCCC(C)(C)C1Cc1c(O)cc(/C=C/c2ccc(O)cc2)cc1O (stereo not drawn) | 6.2 |  |  |
| CC1=CCCC(C)(C)C12Cc1c(c(O)cc3oc4c(=O)c5c(O)cc(O)cc5oc4c13)O2 (stereo not drawn) | 18 | 4.5 | inactive |
| CC1(C)CCC[C@]2(C)Oc3c(O)cc4oc5c(=O)c6c(O)cc(O)cc6oc5c4c3C[C@H]12 | 7 | 3.5 | inactive |
| C=C1CCCC(C)(C)[C@H]1Cc1c(OC)cc2oc(-c3ccc(O)c(O)c3)c(OC)c(=O)c2c1O | 6.7 | 3.2 | inactive |
| CC1(C)CCC[C@@]2(C)Oc3c(c(O)cc4oc(-c5ccc(O)c(O)c5)cc(=O)c34)C[C@H]12 | 24.1 | > 10 | inactive |
| CC1(C)CC=C[C@]2(C)Oc3c(O)cc4oc5c(=O)c6c(O)cc(O)cc6oc5c4c3C[C@H]12 [UGONIN O] | 7.7 | 3.3 | inactive |
| C=C1CCCC(C)(C)[C@H]1Cc1c(O)cc2oc(-c3ccc(O)c(O)c3)cc(=O)c2c1O | 6.5 |  |  |
| CC1=CCCC(C)(C)C1Cc1c(O)c(O)cc2oc3c(=O)c4c(O)cc(O)cc4oc3c12 (stereo not drawn) [UGONIN M] | 10.1 | 2.5 | inactive |
| O=c1c(-c2ccc(O)cc2)coc2cc(O)cc(O)c12 [GENISTEIN] |  | 11.4 |  |
| S=C(S)N1CCCC1 [PYRROLIDINE DITHIOCARBAMATE] | 10.8 |  |  |
